Laboratory results reported in publication PMC4085604 (Scientific Reports, 2014).

B1: His6-trigger factor: trigger factor (N-terminal His-tag) (protein, UniProt P0A850 1-432, looked up)
Trigger factor: MQVSVETTQGLGRRVTITIAADSIETAVKSELVNVAKKVRIDGFRKGKVPMNIVAQRYGASVRQDVLGDLMSRNFIDAIIKEKINPAGAPTYVPGEYKLGEDFTYSVEFEVYPEVELQGLEAIEVEKPIVEVTDADVDGMLDTLRKQQATWKEKDGAVEAEDRVTIDFTGSVDGEEFEGGKASDFVLAMGQGRMIPGFEDGIKGHKAGEEFTIDVTFPEEYHAENLKGKAAKFAINLKKVEERELPELTAEFIKRFGVEDGSVEGLRAEVRKNMERELKSAIRNRVKSQAIEGLVKANDIDVPAALIDSEIDVLRRQAAQRFGGNEKQALELPRELFEEQAKRRVVVGLLLGEVIRTNELKADEERVKGLIEEMASAYEDPKEVIEFYSKNKELMDNMRNVALEEQAVEAVLAKAKVTEKETTFNELMNQQA
modifications: N-terminal His6 tag

Legend:
anti-His-tag mAb “8-4-4” = assay type: binding, mouse; conditions: inferred from FRET efficiency curve
[1] = system: BHQ-10-labeled anti-His-tag mAb “8-4-4”; assay: Homogeneous His6 detection assay; assay type: binding, mouse; conditions: for phosphorescence response, in words: increasing protein concentration, TRF after 90 s shaking; for detectability within total assay time, in words: total assay time of less than two minutes
Summary of the method: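 His6-tagged proteins (C- or N-terminal tag, or chemically His6-labeled BSA) in PBS pH 7.4 with 2 mg/mL BSA, or in E. coli lysate. Premixed with EuLH-HHRHH-NH2 donor peptide solution (40 nmol/L), then BHQ-10-labeled antibody solution (80 nmol/L) added. After 90 s shaking, read TRF at ex 370/em 616 nm. Triplicates. LOD is the lowest concentration whose mean exceeds blank plus 3 SD.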

Molecule | affinity to the anti-His-tag antibody, in words (anti-His-tag mAb “8-4-4”) | phosphorescence response, in words ([1]; n = 3) | detectability within total assay time, in words [1] | further results
HHEHH-NH2 | full loss of affinity to the anti-His-tag antibody | – | – | –
Bovine serum albumin [BSA, reference compound] | – | no response | – | –
HHHHHH-NH2 | strong and specific interaction between the peptide and the antibody | – | – | –
HHHHH-NH2 | did not influence the FRET efficiency curve substantially, and therefore also not the affinity | – | – | –
NPP3-His6: recombinant protein with C-terminal His-tag | – | – | could be detected highly significantly and semi-quantitatively | –
B1 | – | increasing phosphorescence intensities with increasing protein concentration | could be detected highly significantly and semi-quantitatively | detection limit ([1]; mass concentration, sample 50 μL + donor peptide EuLH-HHRHH-NH2 (10 μL, 40 nmol/L) + BHQ-10-mAb (40 μL, 80 nmol/L), PBS pH 7.4 with 2 mg/mL BSA, 90 s, n = 3, background plus 3x SD): 39 mg/L
